Measured values: ChEMBL document CHEMBL4184287, “Investigating PKA-RII specificity using analogs of the PKA:AKAP peptide inhibitor STAD-2” (Bioorg Med Chem, 2018)
Calls of active or inactive are those of the source. The calls are words filed in the database; no cut-off is given here.

How the values were obtained:
[1] = molecular target: cAMP-dependent protein kinase type I-alpha regulatory subunit (Homo sapiens) (UniProt P10644); assay: Binding affinity to recombinant human full length PKA-R1alpha expressed in Escherichia coli BL21 DE3-RIL cells assessed as reduction in interaction with AKAP at 20 nM by fluorescence polarization analysis
Method in brief: (§1)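 Single-concentration direct FP screen: 5 μM full-length recombinant human RIα or RIβ mixed with 20 nM 5(6)-FAM-labelled peptide in 20 mM MOPS pH 7, 150 mM NaCl, 0.005% (v/v) CHAPS. Read at room temperature, Ex 482 nm/Em 520 nm, in duplicate.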

[2] = molecular target: cAMP-dependent protein kinase type I-beta regulatory subunit (Homo sapiens) (UniProt P31321); assay: Binding affinity to recombinant human full length PKA-R1beta expressed in Escherichia coli BL21 DE3-RIL cells assessed as reduction in interaction with AKAP at 20 nM by fluorescence polarization analysis; method in brief: as §1
cAMP-dependent protein kinase type I-beta regulatory subunit (Homo sapiens), sequence (P31321 whole entry): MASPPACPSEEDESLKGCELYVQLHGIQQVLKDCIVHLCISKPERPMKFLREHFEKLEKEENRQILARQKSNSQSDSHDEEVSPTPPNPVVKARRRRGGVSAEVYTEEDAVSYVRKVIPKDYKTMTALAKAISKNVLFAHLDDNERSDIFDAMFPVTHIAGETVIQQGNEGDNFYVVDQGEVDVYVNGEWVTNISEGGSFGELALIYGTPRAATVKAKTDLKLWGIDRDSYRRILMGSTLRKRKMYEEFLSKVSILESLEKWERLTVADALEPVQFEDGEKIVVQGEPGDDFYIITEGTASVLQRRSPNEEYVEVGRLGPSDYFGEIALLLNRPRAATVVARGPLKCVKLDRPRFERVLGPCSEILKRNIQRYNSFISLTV

cAMP-dependent protein kinase type I-alpha regulatory subunit (Homo sapiens), sequence (P10644 whole entry): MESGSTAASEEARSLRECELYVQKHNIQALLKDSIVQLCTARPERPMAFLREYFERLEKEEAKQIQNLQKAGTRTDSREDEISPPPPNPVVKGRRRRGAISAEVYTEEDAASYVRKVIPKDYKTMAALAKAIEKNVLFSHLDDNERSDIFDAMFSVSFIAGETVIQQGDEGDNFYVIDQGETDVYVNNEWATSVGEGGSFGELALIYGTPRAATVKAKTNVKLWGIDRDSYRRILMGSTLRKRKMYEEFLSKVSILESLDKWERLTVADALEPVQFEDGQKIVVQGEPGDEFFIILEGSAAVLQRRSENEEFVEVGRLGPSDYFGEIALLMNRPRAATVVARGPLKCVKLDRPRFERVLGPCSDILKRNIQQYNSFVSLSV

SMILES | Activity [1] | Activity [2]
CC(C)C[C@H](NC(=O)[C@H](C)NC(=O)[C@]1(C)CCC/C=C/CCC[C@](C)(NC(=O)[C@H](CO)NC(=O)[C@@H](NC(=O)[C@H](CC(C)C)NC(=O)[C@H](Cc2ccccc2)NC(=O)[C@H](CCCCN)NC(=O)[C@H](C)NC(=O)[C@H](CC(C)C)NC(=O)[C@H](CCCCN)NC(=O)[C@H](C)NC(=O)COCCOCCOCCN)C(C)C)C(=O)N[C@@H](C)C(=O)N[C@@H](CC(C)C)C(=O)N[C@@H](CCCCN)C(=O)N1)C(=O)N[C@@H](CCCCN)C(=O)O | inactive | inactive
CC(C)C[C@@H]1NC(=O)[C@H](C)NC(=O)[C@@](C)(NC(=O)[C@H](CO)NC(=O)[C@@H](NC(=O)[C@H](CC(C)C)NC(=O)[C@H](Cc2ccccc2)NC(=O)[C@H](CCCCN)NC(=O)[C@H](C)NC(=O)[C@H](CC(C)C)NC(=O)[C@H](CCCCN)NC(=O)[C@H](CCCCN)NC(=O)COCCOCCOCCN)C(C)C)CCC/C=C/CCC[C@@](C)(C(=O)N[C@@H](C)C(=O)N[C@@H](CC(C)C)C(=O)N[C@@H](CCCCN)C(=O)O)NC(=O)[C@H](C)NC1=O | inactive | inactive
CC(C)C[C@H](NC(=O)[C@H](C)NC(=O)[C@]1(C)CCC/C=C/CCC[C@](C)(NC(=O)[C@H](CO)NC(=O)[C@H](C)NC(=O)[C@H](CC(C)C)NC(=O)[C@H](Cc2ccccc2)NC(=O)[C@H](CCCCN)NC(=O)[C@H](C)NC(=O)[C@H](CC(C)C)NC(=O)[C@H](CCCCN)NC(=O)[C@H](CCCCN)NC(=O)COCCOCCOCCN)C(=O)N[C@@H](C)C(=O)N[C@@H](CC(C)C)C(=O)N[C@@H](CCCCN)C(=O)N1)C(=O)N[C@@H](CCCCN)C(=O)O | inactive | inactive
CC(C)C[C@H](NC(=O)[C@H](C)NC(=O)[C@]1(C)CCC/C=C/CCC[C@](C)(NC(=O)[C@H](CO)NC(=O)[C@@H](NC(=O)[C@H](CC(C)C)NC(=O)[C@H](C)NC(=O)[C@H](CCCCN)NC(=O)[C@H](C)NC(=O)[C@H](CC(C)C)NC(=O)[C@H](CCCCN)NC(=O)[C@H](CCCCN)NC(=O)COCCOCCOCCN)C(C)C)C(=O)N[C@@H](C)C(=O)N[C@@H](CC(C)C)C(=O)N[C@@H](CCCCN)C(=O)N1)C(=O)N[C@@H](CCCCN)C(=O)O | inactive | inactive
CC(C)C[C@@H]1NC(=O)[C@H](C)NC(=O)[C@@](C)(NC(=O)[C@H](CO)NC(=O)[C@@H](NC(=O)[C@H](CC(C)C)NC(=O)[C@H](Cc2ccccc2)NC(=O)[C@H](CCCCN)NC(=O)[C@H](C)NC(=O)[C@H](CC(C)C)NC(=O)[C@H](CCCCN)NC(=O)[C@H](CCCCN)NC(=O)COCCOCCOCCN)C(C)C)CCC/C=C/CCC[C@@](C)(C(=O)N[C@@H](C)C(=O)N[C@@H](C)C(=O)N[C@@H](CCCCN)C(=O)O)NC(=O)[C@H](CCCCN)NC1=O | inactive | inactive
CC(C)C[C@H](NC(=O)[C@H](C)NC(=O)[C@]1(C)CCC/C=C/CCC[C@](C)(NC(=O)[C@H](CO)NC(=O)[C@@H](NC(=O)[C@H](C)NC(=O)[C@H](Cc2ccccc2)NC(=O)[C@H](CCCCN)NC(=O)[C@H](C)NC(=O)[C@H](CC(C)C)NC(=O)[C@H](CCCCN)NC(=O)[C@H](CCCCN)NC(=O)COCCOCCOCCN)C(C)C)C(=O)N[C@@H](C)C(=O)N[C@@H](CC(C)C)C(=O)N[C@@H](CCCCN)C(=O)N1)C(=O)N[C@@H](CCCCN)C(=O)O | inactive | inactive
CC(C)C[C@H](NC(=O)[C@H](C)NC(=O)[C@]1(C)CCC/C=C/CCC[C@](C)(NC(=O)[C@H](C)NC(=O)[C@@H](NC(=O)[C@H](CC(C)C)NC(=O)[C@H](Cc2ccccc2)NC(=O)[C@H](CCCCN)NC(=O)[C@H](C)NC(=O)[C@H](CC(C)C)NC(=O)[C@H](CCCCN)NC(=O)[C@H](CCCCN)NC(=O)COCCOCCOCCN)C(C)C)C(=O)N[C@@H](C)C(=O)N[C@@H](CC(C)C)C(=O)N[C@@H](CCCCN)C(=O)N1)C(=O)N[C@@H](CCCCN)C(=O)O | inactive | inactive
CC(C)C[C@H](NC(=O)[C@H](C)NC(=O)[C@]1(C)CCC/C=C/CCC[C@](C)(NC(=O)[C@H](CO)NC(=O)[C@@H](NC(=O)[C@H](CC(C)C)NC(=O)[C@H](Cc2ccccc2)NC(=O)[C@H](CCCCN)NC(=O)[C@H](C)NC(=O)[C@H](CC(C)C)NC(=O)[C@H](CCCCN)NC(=O)[C@H](CCCCN)NC(=O)COCCOCCOCCN)C(C)C)C(=O)N[C@@H](C)C(=O)N[C@@H](CC(C)C)C(=O)N[C@@H](CCCCN)C(=O)N1)C(=O)N[C@@H](C)C(=O)O | inactive | inactive
CC(C)C[C@H](NC(=O)[C@H](C)NC(=O)[C@]1(C)CCC/C=C/CCC[C@](C)(NC(=O)[C@H](CO)NC(=O)[C@@H](NC(=O)[C@H](CC(C)C)NC(=O)[C@H](Cc2ccccc2)NC(=O)[C@H](C)NC(=O)[C@H](C)NC(=O)[C@H](CC(C)C)NC(=O)[C@H](CCCCN)NC(=O)[C@H](CCCCN)NC(=O)COCCOCCOCCN)C(C)C)C(=O)N[C@@H](C)C(=O)N[C@@H](CC(C)C)C(=O)N[C@@H](CCCCN)C(=O)N1)C(=O)N[C@@H](CCCCN)C(=O)O | inactive | inactive
CC(C)C[C@H](NC(=O)[C@H](C)NC(=O)[C@H](CCCCN)NC(=O)COCCOCCOCCN)C(=O)N[C@@H](C)C(=O)N[C@@H](CCCCN)C(=O)N[C@@H](Cc1ccccc1)C(=O)N[C@@H](CC(C)C)C(=O)N[C@H](C(=O)N[C@@H](CO)C(=O)N[C@@]1(C)CCC/C=C/CCC[C@@](C)(C(=O)N[C@@H](C)C(=O)N[C@@H](CC(C)C)C(=O)N[C@@H](CCCCN)C(=O)O)NC(=O)[C@H](CCCCN)NC(=O)[C@H](CC(C)C)NC(=O)[C@H](C)NC1=O)C(C)C | inactive | inactive
CC(C)C[C@H](NC(=O)[C@H](C)NC(=O)[C@]1(C)CCC/C=C/CCC[C@](C)(NC(=O)[C@H](CO)NC(=O)[C@@H](NC(=O)[C@H](CC(C)C)NC(=O)[C@H](Cc2ccccc2)NC(=O)[C@H](CCCCN)NC(=O)[C@H](C)NC(=O)[C@H](C)NC(=O)[C@H](CCCCN)NC(=O)[C@H](CCCCN)NC(=O)COCCOCCOCCN)C(C)C)C(=O)N[C@@H](C)C(=O)N[C@@H](CC(C)C)C(=O)N[C@@H](CCCCN)C(=O)N1)C(=O)N[C@@H](CCCCN)C(=O)O | inactive | inactive
CC(C)C[C@H](NC(=O)[C@H](C)NC(=O)[C@]1(C)CCC/C=C/CCC[C@](C)(NC(=O)[C@H](CO)NC(=O)[C@@H](NC(=O)[C@H](CC(C)C)NC(=O)[C@H](Cc2ccccc2)NC(=O)[C@H](CCCCN)NC(=O)[C@H](C)NC(=O)[C@H](CC(C)C)NC(=O)[C@H](CCCCN)NC(=O)[C@H](CCCCN)NC(=O)COCCOCCOCCN)C(C)C)C(=O)N[C@@H](C)C(=O)N[C@@H](C)C(=O)N[C@@H](CCCCN)C(=O)N1)C(=O)N[C@@H](CCCCN)C(=O)O | inactive | inactive
CC(C)C[C@H](NC(=O)[C@H](C)NC(=O)[C@]1(C)CCC/C=C/CCC[C@](C)(NC(=O)[C@H](CO)NC(=O)[C@@H](NC(=O)[C@H](CC(C)C)NC(=O)[C@H](Cc2ccccc2)NC(=O)[C@H](CCCCN)NC(=O)[C@H](C)NC(=O)[C@H](CC(C)C)NC(=O)[C@H](CCCCN)NC(=O)[C@H](CCCCN)NC(=O)COCCOCCOCCN)C(C)C)C(=O)N[C@@H](C)C(=O)N[C@@H](CC(C)C)C(=O)N[C@@H](CCCCN)C(=O)N1)C(=O)N[C@@H](CCCCN)C(=O)O | inactive | inactive
